Assay outcomes from PubChem.
Compounds with a hit are over-represented: about 1.3% of the library has one in this group of screens.
GSK3 alpha inh = blockers of GSK3A enzyme activity – biochemical, luminescence, cell-free homogeneous, HTS, primary screen | Glycogen synthase kinase-3 alpha (Homo sapiens), P49840 | inhibition, % at 10 µM | GSK-3 alpha kinase, ADP-Glo luminescence, 60 min | 320,000 compounds, 0.1% hits;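 active means more than half of replicates show inhibition above 20%; inconclusive means some but at most half of replicates above 20% inhibition; inactive means no replicate shows inhibition above 20%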;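 further: GST-tagged GSK-3 alpha with peptide substrate and 25 µM ATP; 0% = DMSO neutral wells and 100% = GW8510 positive control wells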
GSK3beta inhib = human GSK3beta kinase inhibitors, primary screen, biochemical, cell-free homogeneous, HTS | Glycogen synthase kinase-3 beta (Homo sapiens), P49841 | GST-GSK3beta kinase, ADP-Glo luminescence, 60 min; active compounds read low | activity score (negative = inhibition), % at 10 µM | 300,000 compounds, 0.038% hits;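 active means more than half of replicate wells score below -50%, meaning over 50% inhibition versus plate controls; inconclusive means some replicates but at most half score below -50%; inactive means no replicate scores below -50%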;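 further: 0% = median DMSO wells and -100% = median GW8510 positive control wells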
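test system = GST-tagged human GSK3beta kinase, cell-free | reagent = 25 µM ATP with peptide substrate | dosing = one dose of 10 µM per compound | schedule = 60 min reaction, RT | detection = luminescent ADP-Glo measurement of ADP formed | control set = DMSO neutral wells and GW8510 at 20 µM as positive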
TAG inh = inhibitors of triacylglycerol accumulation, primary screen, cell-based, uHTS, fluorescence, H9c2; H9c2 cells, Nile Red lipid (TAG) fluorescence; cells loaded with 200 µM oleic acid; inhibition, % at 12.5 µM; 230,000 compounds, 0.66% hits;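 active means pattern-corrected inhibition of lipid staining of at least 50% with the nuclear-stain viability signal not falling by more than 50%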;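 further: 0% = DMSO wells and 100% = triacsin C control wells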
STK33 inh = inhibitors of purified STK33 kinase, primary screen, biochemical, ADP-Glo luminescence, homogeneous, cell-free. Serine/threonine-protein kinase 33 (Homo sapiens), Q9BYT3. MBP phosphorylation. inhibition, % at 10 µM. 320,000 compounds, 0.073% hits;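 active means inhibition at or above 25%, using the most active replicate where run in duplicate; inactive means inhibition below 25%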
Target sequence (Q9BYT3 whole entry, looked up): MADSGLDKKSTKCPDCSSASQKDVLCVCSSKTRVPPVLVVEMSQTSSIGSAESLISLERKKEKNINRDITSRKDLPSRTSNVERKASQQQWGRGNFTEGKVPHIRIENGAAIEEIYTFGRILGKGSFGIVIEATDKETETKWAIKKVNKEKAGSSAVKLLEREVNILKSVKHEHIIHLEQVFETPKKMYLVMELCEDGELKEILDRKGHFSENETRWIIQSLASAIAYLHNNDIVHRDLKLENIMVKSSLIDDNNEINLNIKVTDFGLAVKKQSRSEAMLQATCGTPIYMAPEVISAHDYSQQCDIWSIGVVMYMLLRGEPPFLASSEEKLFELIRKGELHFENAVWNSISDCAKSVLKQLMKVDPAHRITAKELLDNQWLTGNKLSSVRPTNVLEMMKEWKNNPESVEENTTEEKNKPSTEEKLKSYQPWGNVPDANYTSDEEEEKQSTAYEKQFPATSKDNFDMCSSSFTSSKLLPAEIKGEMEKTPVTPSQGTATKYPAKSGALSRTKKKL
Lipid droplet = inhibitors of hepatocyte lipid droplet formation, primary screen, imaging, high-throughput imaging, BODIPY stain. inhibition, % at 6.5 µM. AML12 mouse hepatocytes, oleate lipid droplets. 240,000 compounds, 0.4% hits;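 active means lipid droplet intensity inhibited by at least 50%, with more than 500 cells counted; inconclusive means wells with under 300 cells, treated as cytotoxic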
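Test system: AML12 hepatocytes (mouse); reagent: oleate loading, 100 µM; dosing: one dose, 6.5 µM compound; incubation: overnight exposure; signal: fluorescence imaging, 20x objective, two fields per well; read-out basis: % inhibition of corrected integrated BODIPY droplet signal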
LANA-H2B inh = blockers of LANA interaction with H2A/H2B – biochemical, FP readout, HTS, primary screen. Protein LANA1 (Human herpesvirus 8 type P (isolate GK18)), Q9QR71. cell-free LANA-H2A/H2B peptide, fluorescence polarization. inhibition, % (no concentration beside the values). 320,000 compounds, 0.6% hits; in the data active means inhibition mostly above about 10%, no sharp cut-off; inactive means mostly below about 6.7%
Active calls of the source: *.

`C[C@@H]1O[C@@H]1P(=O)(O)O` gave GSK3 alpha inh 1, TAG inh -6, STK33 inh 0 and LANA-H2B inh 3.
COc1ccc(/C=N\NC(=O)CCN2CCN(c3ccccc3)CC2)cc1OC was read as GSK3 alpha inh -4, GSK3beta inhib 0, TAG inh 19, STK33 inh 0 and LANA-H2B inh 1.
CCCc1cc(=O)[nH]c(SCC(=O)N2CCc3ccccc3C2)n1 was read as GSK3 alpha inh -1, TAG inh -4, STK33 inh -1 and LANA-H2B inh active.
For CCOc1ccc(CCNC(=O)COC(=O)c2cccc(OC)c2O)cc1OCC the results were GSK3 alpha inh -3, GSK3beta inhib 1, TAG inh 2, STK33 inh -1, Lipid droplet 39 and LANA-H2B inh 7.
For Cc1ccc(Nc2nnc(SCC(=O)c3c(N)n(C4CC4)c(=O)[nH]c3=O)s2)cc1C the results were GSK3 alpha inh -1, TAG inh 8, STK33 inh -1 and LANA-H2B inh active.
Screening CCN(CC)CCOC(=O)C1(c2ccccc2)CCCC1 returned GSK3 alpha inh -2, GSK3beta inhib 1, STK33 inh -3, Lipid droplet -4 and LANA-H2B inh 36*.
For Cc1nn(Cc2ccc(F)cc2)c(C)c1NC(=O)c1cc(-c2ccco2)on1 the results were GSK3beta inhib 0, STK33 inh 1 and LANA-H2B inh 13*.
CCCC(=O)N1CCc2cc(OC)c(OC)cc2C1COc1ccccc1OC (centres undefined) was read as GSK3 alpha inh -1, GSK3beta inhib -1, STK33 inh -2, Lipid droplet 45 and LANA-H2B inh 3.
Screening Nc1ncc(-c2ccccc2)c(-c2ccc(O)cc2O)n1 returned GSK3 alpha inh 60*, GSK3beta inhib -35, STK33 inh 16 and LANA-H2B inh -1.
Cc1ccccc1C(=O)Nc1sc2c(c1C(=O)O)CCC2 was read as GSK3 alpha inh -2, GSK3beta inhib 5, TAG inh -3, STK33 inh 0, Lipid droplet 3 and LANA-H2B inh 17*.
COc1ccc2ccccc2c1C(O)c1nccn1C (centres undefined) was read as GSK3 alpha inh 1, GSK3beta inhib 0, TAG inh -14, STK33 inh 0 and LANA-H2B inh 38*.
For Nc1nonc1-n1nnc(C(=O)N/N=C/c2ccccc2F)c1CN1CCc2ccccc21 the results were GSK3 alpha inh 0, GSK3beta inhib -50*, STK33 inh 1, Lipid droplet 0 and LANA-H2B inh 1.
For Nc1cccc(N2C(=O)c3cccc4c(N)ccc(c34)C2=O)c1 the results were GSK3 alpha inh 1, GSK3beta inhib -2, STK33 inh 0, Lipid droplet -4 and LANA-H2B inh 26*.
Screening O=C(N/N=C/c1cc([N+](=O)[O-])ccc1O)c1cccc2cc[nH]c12 returned GSK3 alpha inh 5, GSK3beta inhib -1, TAG inh 61*, STK33 inh -1, Lipid droplet 0 and LANA-H2B inh 1.
For CCOc1ccc(N(C)S(=O)(=O)c2ccc(-c3ccc(=O)[nH]n3)s2)cc1 the results were GSK3 alpha inh -2, GSK3beta inhib 7, STK33 inh 1, Lipid droplet 10 and LANA-H2B inh 15*.
CSc1nc(NCC(C)O)c2c3c(sc2n1)CN(C)CC3 (centres undefined) was read as GSK3 alpha inh 48, GSK3beta inhib -54*, STK33 inh 4, Lipid droplet 20 and LANA-H2B inh -1.
Screening Cc1[nH]nc2c1C(c1ccc(F)cc1)C1=C(CC(C)(C)CC1=O)N2 (centres undefined) returned GSK3 alpha inh 21, GSK3beta inhib -56*, TAG inh 18, Lipid droplet 10 and LANA-H2B inh 0.
For CS(=O)(=O)N(CC(=O)Nc1ccccc1C(=O)NCc1ccccc1)c1ccc2c(c1)OCCO2 the results were GSK3 alpha inh 1, GSK3beta inhib 0, STK33 inh -2, Lipid droplet -7 and LANA-H2B inh 86*.
For O=C(O)c1cccc(NS(=O)(=O)c2ccc(Cl)c(C(=O)O)c2)c1 the results were GSK3 alpha inh -4, GSK3beta inhib 2, TAG inh 0, STK33 inh -1 and LANA-H2B inh -3.
Screening O=S(=O)(c1cnc[nH]1)N1CCN(c2ccc(Cl)cc2)CC1 returned GSK3 alpha inh 0, GSK3beta inhib 1, TAG inh 5, STK33 inh 0 and LANA-H2B inh 1.
`COc1ccc(-c2c(C)oc3c(CN4CCCCC4C)c(O)ccc3c2=O)cc1` (centres undefined) gave GSK3 alpha inh -1, GSK3beta inhib 1, STK33 inh 0, Lipid droplet -1 and LANA-H2B inh 5.
For CN(C)c1ccc(/C=N/N(CCC(=O)NC(C)(C)C)C2=NS(=O)(=O)c3ccccc32)cc1 the results were GSK3 alpha inh -4, GSK3beta inhib 1, STK33 inh 0, Lipid droplet -34 and LANA-H2B inh -5.
Screening CCN(CC(=O)Nc1ccc(NC(C)=O)cc1)C(=O)c1ccc2c(c1)OCCO2 returned GSK3 alpha inh 4, TAG inh 11, STK33 inh -1 and LANA-H2B inh 4.
Screening CCC(C)c1ccccc1NC(=O)COC(=O)c1ccc2[nH]c3c(c2c1)CCCC3 (centres undefined) returned GSK3 alpha inh -1, GSK3beta inhib 0, TAG inh 15, STK33 inh -1, Lipid droplet 59* and LANA-H2B inh 0.
Screening CN1CCN(c2nc3ccccc3nc2C(C#N)S(=O)(=O)c2ccccc2)CC1 (centres undefined) returned GSK3 alpha inh 1, GSK3beta inhib 1, STK33 inh -3, Lipid droplet -16 and LANA-H2B inh 5.
C/C(CC(=O)Nc1ccc(Cl)c(Cl)c1)=N\NC(=O)Cc1ccccc1 was read as GSK3beta inhib -1 and Lipid droplet -3.
For CCOC(=O)c1c(C)[nH]c(C)c1S(=O)(=O)N1CCCCC1 the results were GSK3 alpha inh 0, GSK3beta inhib 2, STK33 inh 0, Lipid droplet -8 and LANA-H2B inh 4.
